# Experimental data: ChEMBL document CHEMBL3351385, “Synthesis and preliminary mechanistic evaluation of 5-(p-tolyl)-1-(quinolin-2-yl)pyrazole-3-carboxylic acid amides with potent antiproliferative activity on human cancer cell lines” (Eur J Med Chem, 2014)
# Tests used:
# [1] = Cytotoxicity against human HuH7 cells after 72 hrs by SRB assay; assay type: functional, cell-based; conditions: Huh-7, 72 h
# Outline: (§1)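 Cells kept in DMEM with 10% FCS and penicillin/streptomycin at 37°C, 5% CO2. 2000–3000 cells/well were seeded, and medium was refreshed the next day. DMSO solutions were added over 2.5–40 µM with matched DMSO-only controls for 72 h. Cells were then TCA-fixed, stained with 0.4% SRB in 1% acetic acid, solubilized in 10 mM Tris pH 8 and read at 515 nm. Data were normalized to DMSO wells and expressed as mean ±SD.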
# MCF7 = test: Cytotoxicity against human MCF7 cells after 72 hrs by SRB assay; assay type: functional, cell-based; conditions: MCF7, 72 h; outline: as §1
# [2] = Induction of cell cycle arrest in human Mahlavu cells assessed as accumulation at S phase at cytotoxic IC50 level after 48 hrs by propidium iodide staining based FACS method; assay type: functional
# [3] = molecular target: Mitogen-activated protein kinase 1 (Homo sapiens) (UniProt P28482); test: Inhibition of ERK2 (unknown origin) assessed as remaining enzyme activity at 10 uM by radioactive [33P]-ATP filter binding assay
# Sequence of Mitogen-activated protein kinase 1 (Homo sapiens) (P28482 whole entry): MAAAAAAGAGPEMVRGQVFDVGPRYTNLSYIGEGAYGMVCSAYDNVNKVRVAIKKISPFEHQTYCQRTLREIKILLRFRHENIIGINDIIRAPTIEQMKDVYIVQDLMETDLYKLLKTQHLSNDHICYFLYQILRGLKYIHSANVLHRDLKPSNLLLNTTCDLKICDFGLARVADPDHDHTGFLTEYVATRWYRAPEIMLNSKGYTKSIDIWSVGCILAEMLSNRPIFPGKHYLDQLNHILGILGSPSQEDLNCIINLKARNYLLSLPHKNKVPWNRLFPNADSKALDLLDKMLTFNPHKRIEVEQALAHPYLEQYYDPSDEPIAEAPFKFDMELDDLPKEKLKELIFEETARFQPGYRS
# Outline: (§2)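 A single 10 µM concentration was tested across a 140-kinase panel. Activity was measured by a radioactive 33P-ATP filter-binding assay run at the International Center for Kinase Profiling, University of Dundee.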
# [4] = molecular target: Rho-associated protein kinase 2 (Homo sapiens) (UniProt O75116); test: Inhibition of ROCK2 (unknown origin) assessed as remaining enzyme activity at 10 uM by radioactive [33P]-ATP filter binding assay
# [5] = molecular target: MAP kinase-interacting serine/threonine-protein kinase 2 (Homo sapiens) (UniProt Q9HBH9); test: Inhibition of MNK2 (unknown origin) assessed as remaining enzyme activity at 10 uM by radioactive [33P]-ATP filter binding assay
# [6] = molecular target: MAP kinase-activated protein kinase 2 (Homo sapiens) (UniProt P49137); test: Inhibition of MAPKAPK2 (unknown origin) assessed as remaining enzyme activity at 10 uM by radioactive [33P]-ATP filter binding assay
# Sequence of MAP kinase-activated protein kinase 2 (Homo sapiens) (P49137 whole entry, looked up): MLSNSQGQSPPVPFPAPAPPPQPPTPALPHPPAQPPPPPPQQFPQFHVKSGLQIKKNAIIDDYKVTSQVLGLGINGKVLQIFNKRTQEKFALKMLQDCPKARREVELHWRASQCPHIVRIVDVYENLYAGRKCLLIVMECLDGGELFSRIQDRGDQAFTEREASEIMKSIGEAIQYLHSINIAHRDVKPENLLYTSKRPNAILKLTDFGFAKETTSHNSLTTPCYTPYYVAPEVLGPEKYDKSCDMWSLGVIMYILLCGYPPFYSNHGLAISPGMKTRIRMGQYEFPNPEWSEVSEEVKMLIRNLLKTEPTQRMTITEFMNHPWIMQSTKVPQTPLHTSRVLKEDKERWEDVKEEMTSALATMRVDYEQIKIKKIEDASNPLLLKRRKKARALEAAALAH
# [7] = molecular target: MAP kinase-activated protein kinase 3 (Homo sapiens) (UniProt Q16644); test: Inhibition of MAPKAPK3 (unknown origin) assessed as remaining enzyme activity at 10 uM by radioactive [33P]-ATP filter binding assay
# [8] = molecular target: Serine/threonine-protein kinase Chk1 (Homo sapiens) (UniProt O14757); test: Inhibition of CHK1 (unknown origin) assessed as remaining enzyme activity at 10 uM by radioactive [33P]-ATP filter binding assay; outline: as §2
# [9] = molecular target: CDK2/Cyclin A2 (Homo sapiens) (UniProt P24941+P20248); test: Inhibition of CDK2/Cyclin A (unknown origin) assessed as remaining enzyme activity at 10 uM by radioactive [33P]-ATP filter binding assay; assay type: protein-complex assay; outline: as §2
# [10] = molecular target: Tyrosine-protein kinase ABL1 (Homo sapiens) (UniProt P00519); test: Inhibition of ABL (unknown origin) assessed as remaining enzyme activity at 10 uM by radioactive [33P]-ATP filter binding assay; outline: as §2
# [11] = molecular target: Tyrosine-protein kinase BTK (Homo sapiens) (UniProt Q06187); test: Inhibition of BTK (unknown origin) assessed as remaining enzyme activity at 10 uM by radioactive [33P]-ATP filter binding assay; outline: as §2
# [12] = molecular target: Tyrosine-protein kinase ZAP-70 (Homo sapiens) (UniProt P43403); test: Inhibition of ZAP70 (unknown origin) assessed as remaining enzyme activity at 10 uM by radioactive [33P]-ATP filter binding assay
# [13] = molecular target: Insulin receptor (Homo sapiens) (UniProt P06213); test: Inhibition of IR (unknown origin) assessed as remaining enzyme activity at 10 uM by radioactive [33P]-ATP filter binding assay
# Sequence of Insulin receptor (Homo sapiens) (P06213 28-758 limits assumed): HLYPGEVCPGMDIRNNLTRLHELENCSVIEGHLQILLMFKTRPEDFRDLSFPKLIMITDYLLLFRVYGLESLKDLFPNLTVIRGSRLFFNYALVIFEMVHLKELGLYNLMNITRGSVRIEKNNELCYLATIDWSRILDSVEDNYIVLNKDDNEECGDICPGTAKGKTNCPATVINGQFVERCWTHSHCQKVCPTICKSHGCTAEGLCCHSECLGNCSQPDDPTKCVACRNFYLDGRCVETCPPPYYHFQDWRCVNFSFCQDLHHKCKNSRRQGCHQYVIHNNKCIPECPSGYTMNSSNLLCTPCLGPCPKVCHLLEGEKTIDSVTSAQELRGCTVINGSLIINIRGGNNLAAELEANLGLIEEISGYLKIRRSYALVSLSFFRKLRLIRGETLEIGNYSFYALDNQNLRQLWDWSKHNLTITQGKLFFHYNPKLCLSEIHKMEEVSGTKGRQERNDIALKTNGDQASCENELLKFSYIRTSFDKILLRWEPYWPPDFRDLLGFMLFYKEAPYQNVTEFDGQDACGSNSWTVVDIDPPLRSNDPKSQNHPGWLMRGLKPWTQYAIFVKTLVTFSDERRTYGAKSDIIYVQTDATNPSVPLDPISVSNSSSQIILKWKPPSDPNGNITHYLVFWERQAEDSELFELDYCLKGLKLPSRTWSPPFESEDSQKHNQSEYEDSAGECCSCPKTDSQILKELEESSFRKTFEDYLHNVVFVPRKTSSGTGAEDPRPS
# Sequence of Insulin receptor (Homo sapiens) (P06213 763-1382 limits assumed): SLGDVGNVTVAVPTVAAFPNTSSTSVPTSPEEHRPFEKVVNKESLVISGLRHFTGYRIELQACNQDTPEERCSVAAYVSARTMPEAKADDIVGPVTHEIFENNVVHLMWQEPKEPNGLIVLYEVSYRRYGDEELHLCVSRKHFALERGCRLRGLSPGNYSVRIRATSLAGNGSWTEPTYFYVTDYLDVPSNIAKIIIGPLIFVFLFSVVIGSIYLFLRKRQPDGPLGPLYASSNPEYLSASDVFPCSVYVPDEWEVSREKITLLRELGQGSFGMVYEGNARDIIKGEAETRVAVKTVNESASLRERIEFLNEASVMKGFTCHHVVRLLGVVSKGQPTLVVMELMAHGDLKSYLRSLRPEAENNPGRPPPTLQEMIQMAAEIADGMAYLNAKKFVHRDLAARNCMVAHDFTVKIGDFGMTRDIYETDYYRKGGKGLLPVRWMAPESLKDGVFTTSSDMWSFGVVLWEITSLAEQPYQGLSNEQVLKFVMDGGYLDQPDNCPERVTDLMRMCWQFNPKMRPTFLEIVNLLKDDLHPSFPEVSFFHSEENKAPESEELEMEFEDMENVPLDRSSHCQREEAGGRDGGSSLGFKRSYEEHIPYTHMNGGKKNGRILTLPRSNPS
# [14] = molecular target: Discoidin domain-containing receptor 2 (Homo sapiens) (UniProt Q16832); test: Inhibition of DDR2 (unknown origin) assessed as remaining enzyme activity at 10 uM by radioactive [33P]-ATP filter binding assay; outline: as §2
# Sequence of Discoidin domain-containing receptor 2 (Homo sapiens) (Q16832 whole entry, the tested form may be a part): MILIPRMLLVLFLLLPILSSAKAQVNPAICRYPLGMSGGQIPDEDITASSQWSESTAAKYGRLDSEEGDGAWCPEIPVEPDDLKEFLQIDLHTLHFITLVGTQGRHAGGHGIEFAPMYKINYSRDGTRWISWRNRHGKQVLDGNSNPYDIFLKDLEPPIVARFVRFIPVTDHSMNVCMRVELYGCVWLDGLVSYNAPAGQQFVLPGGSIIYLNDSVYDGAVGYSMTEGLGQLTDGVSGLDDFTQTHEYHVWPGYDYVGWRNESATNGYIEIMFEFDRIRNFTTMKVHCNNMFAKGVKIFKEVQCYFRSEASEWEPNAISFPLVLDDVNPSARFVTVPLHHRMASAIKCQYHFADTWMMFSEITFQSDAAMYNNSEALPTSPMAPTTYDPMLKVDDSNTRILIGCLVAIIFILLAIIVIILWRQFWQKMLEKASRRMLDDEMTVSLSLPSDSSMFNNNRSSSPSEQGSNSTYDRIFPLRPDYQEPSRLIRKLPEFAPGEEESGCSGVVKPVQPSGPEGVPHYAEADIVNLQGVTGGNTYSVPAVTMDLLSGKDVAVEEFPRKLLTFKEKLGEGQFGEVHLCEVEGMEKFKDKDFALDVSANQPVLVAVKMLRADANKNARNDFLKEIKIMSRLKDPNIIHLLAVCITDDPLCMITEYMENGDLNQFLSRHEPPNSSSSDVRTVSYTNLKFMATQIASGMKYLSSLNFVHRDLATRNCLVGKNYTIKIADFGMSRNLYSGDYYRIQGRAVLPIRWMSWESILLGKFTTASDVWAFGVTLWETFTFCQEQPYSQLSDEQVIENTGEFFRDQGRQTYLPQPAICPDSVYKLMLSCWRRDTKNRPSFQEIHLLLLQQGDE
# [15] = molecular target: Vascular endothelial growth factor receptor (Homo sapiens) (UniProt P17948+P35916+P35968); test: Inhibition of VEGFR (unknown origin) assessed as remaining enzyme activity at 10 uM by radioactive [33P]-ATP filter binding assay; assay type: protein assay
# [16] = molecular target: Serine/threonine-protein kinase PINK1, mitochondrial (Homo sapiens) (UniProt Q9BXM7); test: Inhibition of PINK (unknown origin) assessed as remaining enzyme activity at 10 uM by radioactive [33P]-ATP filter binding assay
# [17] = molecular target: NUAK family SNF1-like kinase 1 (Homo sapiens) (UniProt O60285); test: Inhibition of NUAK1 (unknown origin) assessed as remaining enzyme activity at 10 uM by radioactive [33P]-ATP filter binding assay
# Sequence of NUAK family SNF1-like kinase 1 (Homo sapiens) (O60285 whole entry, canonical isoform): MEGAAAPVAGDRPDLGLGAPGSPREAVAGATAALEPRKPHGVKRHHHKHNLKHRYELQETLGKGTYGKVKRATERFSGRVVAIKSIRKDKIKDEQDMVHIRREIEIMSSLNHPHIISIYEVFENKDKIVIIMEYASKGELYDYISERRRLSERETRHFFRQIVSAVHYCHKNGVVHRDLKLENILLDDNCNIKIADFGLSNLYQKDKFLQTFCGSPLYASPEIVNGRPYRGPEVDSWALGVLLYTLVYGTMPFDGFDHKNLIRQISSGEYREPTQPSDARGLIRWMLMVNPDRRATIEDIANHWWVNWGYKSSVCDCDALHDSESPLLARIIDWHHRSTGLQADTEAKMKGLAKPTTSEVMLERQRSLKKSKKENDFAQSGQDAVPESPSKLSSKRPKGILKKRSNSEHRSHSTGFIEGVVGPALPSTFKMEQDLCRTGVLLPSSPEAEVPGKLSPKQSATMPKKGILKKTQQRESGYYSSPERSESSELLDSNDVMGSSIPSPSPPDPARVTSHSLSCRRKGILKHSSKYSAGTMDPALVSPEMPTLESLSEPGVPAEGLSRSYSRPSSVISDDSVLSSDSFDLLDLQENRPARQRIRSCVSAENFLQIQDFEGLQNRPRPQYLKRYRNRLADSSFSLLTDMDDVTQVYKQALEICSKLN
# [18] = molecular target: Casein kinase I isoform delta (Homo sapiens) (UniProt P48730); test: Inhibition of CK1delta (unknown origin) assessed as remaining enzyme activity at 10 uM by radioactive [33P]-ATP filter binding assay; outline: as §2
# [19] = molecular target: Tau-tubulin kinase 1 (Homo sapiens) (UniProt Q5TCY1); test: Inhibition of TTBK1 (unknown origin) assessed as remaining enzyme activity at 10 uM by radioactive [33P]-ATP filter binding assay
# Sequence of Tau-tubulin kinase 1 (Homo sapiens) (Q5TCY1 whole entry): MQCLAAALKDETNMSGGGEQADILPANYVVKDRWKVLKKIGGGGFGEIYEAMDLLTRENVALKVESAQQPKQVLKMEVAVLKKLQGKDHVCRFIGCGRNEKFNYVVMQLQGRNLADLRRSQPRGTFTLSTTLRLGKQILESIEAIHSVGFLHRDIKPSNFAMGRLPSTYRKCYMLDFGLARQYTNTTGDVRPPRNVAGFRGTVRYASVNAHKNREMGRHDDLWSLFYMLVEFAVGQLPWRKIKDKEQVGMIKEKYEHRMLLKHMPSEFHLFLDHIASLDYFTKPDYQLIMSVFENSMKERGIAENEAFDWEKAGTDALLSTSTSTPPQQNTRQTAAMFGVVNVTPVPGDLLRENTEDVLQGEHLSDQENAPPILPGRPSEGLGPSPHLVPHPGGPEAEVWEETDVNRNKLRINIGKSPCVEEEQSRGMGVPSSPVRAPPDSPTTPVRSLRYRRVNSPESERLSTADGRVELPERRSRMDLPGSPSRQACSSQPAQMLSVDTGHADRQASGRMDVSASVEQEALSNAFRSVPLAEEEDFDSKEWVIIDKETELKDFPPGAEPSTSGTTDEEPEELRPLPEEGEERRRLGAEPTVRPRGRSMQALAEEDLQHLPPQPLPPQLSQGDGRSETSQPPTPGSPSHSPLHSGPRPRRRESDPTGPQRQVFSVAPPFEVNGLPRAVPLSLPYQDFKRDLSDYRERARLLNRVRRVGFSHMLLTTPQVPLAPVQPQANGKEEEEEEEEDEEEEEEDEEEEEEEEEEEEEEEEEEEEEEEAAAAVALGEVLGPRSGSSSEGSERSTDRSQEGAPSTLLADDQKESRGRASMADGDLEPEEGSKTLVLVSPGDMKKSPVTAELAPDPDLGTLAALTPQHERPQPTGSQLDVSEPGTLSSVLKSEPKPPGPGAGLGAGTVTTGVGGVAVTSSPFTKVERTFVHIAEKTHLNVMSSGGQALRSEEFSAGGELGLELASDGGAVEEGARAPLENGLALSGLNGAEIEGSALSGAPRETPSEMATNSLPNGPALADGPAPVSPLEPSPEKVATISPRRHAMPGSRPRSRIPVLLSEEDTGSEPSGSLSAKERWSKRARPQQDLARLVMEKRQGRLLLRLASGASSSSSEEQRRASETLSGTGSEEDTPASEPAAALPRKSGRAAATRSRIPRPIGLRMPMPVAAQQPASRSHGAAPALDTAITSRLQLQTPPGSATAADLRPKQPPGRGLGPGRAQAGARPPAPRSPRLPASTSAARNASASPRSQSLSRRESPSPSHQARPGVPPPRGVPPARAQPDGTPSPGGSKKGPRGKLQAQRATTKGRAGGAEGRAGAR
# [20] = molecular target: Serine/threonine-protein kinase Nek6 (Homo sapiens) (UniProt Q9HC98); test: Inhibition of NEK6 (unknown origin) assessed as remaining enzyme activity at 10 uM by radioactive [33P]-ATP filter binding assay
# [21] = molecular target: Eukaryotic elongation factor 2 kinase (Homo sapiens) (UniProt O00418); test: Inhibition of EF2K (unknown origin) assessed as remaining enzyme activity at 10 uM by radioactive [33P]-ATP filter binding assay; outline: as §2
# [22] = molecular target: Serine/threonine-protein kinase 3 (Homo sapiens) (UniProt Q13188); test: Inhibition of MST2 (unknown origin) assessed as remaining enzyme activity at 10 uM by radioactive [33P]-ATP filter binding assay
# [23] = molecular target: Mitogen-activated protein kinase kinase kinase kinase 3 (Homo sapiens) (UniProt Q8IVH8); test: Inhibition of MAP4K3 (unknown origin) assessed as remaining enzyme activity at 10 uM by radioactive [33P]-ATP filter binding assay
# [24] = molecular target: Misshapen-like kinase 1 (Homo sapiens) (UniProt Q8N4C8); test: Inhibition of MINK1 (unknown origin) assessed as remaining enzyme activity at 10 uM by radioactive [33P]-ATP filter binding assay
# [25] = molecular target: Mitogen-activated protein kinase kinase kinase 1 (Homo sapiens) (UniProt Q13233); test: Inhibition of MEKK1 (unknown origin) assessed as remaining enzyme activity at 10 uM by radioactive [33P]-ATP filter binding assay
# [26] = molecular target: Mitogen-activated protein kinase kinase kinase 5 (Homo sapiens) (UniProt Q99683); test: Inhibition of ASK1 (unknown origin) assessed as remaining enzyme activity at 10 uM by radioactive [33P]-ATP filter binding assay; outline: as §2
# [27] = molecular target: Serine/threonine-protein kinase 16 (Homo sapiens) (UniProt O75716); test: Inhibition of MPSK1 (unknown origin) assessed as remaining enzyme activity at 10 uM by radioactive [33P]-ATP filter binding assay
# [28] = molecular target: Serine/threonine-protein kinase ULK2 (Homo sapiens) (UniProt Q8IYT8); test: Inhibition of ULK2 (unknown origin) assessed as remaining enzyme activity at 10 uM by radioactive [33P]-ATP filter binding assay
structure (smiles),measurement,setting,value
Cc1ccc(-c2cc(C(=O)Nc3ccnc(Cl)c3)nn2-c2ccc3ccccc3n2)cc1,IC50,[1],1600 nM
same,IC50,MCF7,3300 nM
same,Activity,[2],11.1%
same,Activity,[3],115%
same,Activity,[4],85%
same,Activity,[5],109%
same,Activity,[6],84%
same,Activity,[7],94%
same,Activity,[8],85%
same,Activity,[9],102%
same,Activity,[10],84%
same,Activity,[11],92%
same,Activity,[12],115%
same,Activity,[13],96%
same,Activity,[14],113%
same,Activity,[15],92%
same,Activity,[16],114%
same,Activity,[17],100%
same,Activity,[18],96%
same,Activity,[19],104%
same,Activity,[20],116%
same,Activity,[21],97%
same,Activity,[22],104%
same,Activity,[23],90%
same,Activity,[24],114%
same,Activity,[25],113%
same,Activity,[26],97%
same,Activity,[27],113%
same,Activity,[28],112%
